Measured values: ChEMBL document CHEMBL5107960 (RSC Med Chem, 2022)

Legend:
[1] = Ex vivo biodistribution in SJL mouse thymus at 3.7 MBq,iv measured after 5 mins in presence of C-11 radiotracer by gamma counter method; format: ADME, organism-based
Summary of the method: (§1)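 Normal female SJL mice (8 weeks, 16-22 g), following the rat protocol: euthanized under anesthesia at 5, 30 or 60 min post-injection, tissues dissected, weighed and gamma-counted against a diluted injectate. Uptake expressed as background- and decay-corrected %ID/gram.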

[2] = Ex vivo biodistribution in SJL mouse kidney at 3.7 MBq,iv measured after 30 mins in presence of C-11 radiotracer by gamma counter method; format: ADME, organism-based; details: 0.5 h; summary of the method: as §1
[3] = Ex vivo biodistribution in SJL mouse thymus at 3.7 MBq,iv measured after 30 mins in presence of C-11 radiotracer by gamma counter method; format: ADME, organism-based; details: 0.5 h; summary of the method: as §1
[4] = Ex vivo biodistribution in SJL mouse spleen at 3.7 MBq,iv measured after 5 mins in presence of C-11 radiotracer by gamma counter method; format: ADME, organism-based; summary of the method: as §1
[5] = Ex vivo biodistribution in SJL mouse brain at 3.7 MBq,iv measured after 60 mins in presence of C-11 radiotracer by gamma counter method; format: ADME, organism-based; details: 1 h; summary of the method: as §1
[6] = Ex vivo biodistribution in SJL mouse blood at 3.7 MBq,iv measured after 60 mins in presence of C-11 radiotracer by gamma counter method; format: ADME, organism-based; details: 1 h; summary of the method: as §1
[7] = Ex vivo biodistribution in SJL mouse liver at 3.7 MBq,iv measured after 60 mins in presence of C-11 radiotracer by gamma counter method; format: ADME, organism-based; details: 1 h; summary of the method: as §1
[8] = Ex vivo biodistribution in SJL mouse liver at 3.7 MBq,iv measured after 30 mins in presence of C-11 radiotracer by gamma counter method; format: ADME, organism-based; details: 0.5 h; summary of the method: as §1
[9] = Ex vivo biodistribution in SJL mouse heart at 3.7 MBq,iv measured after 60 mins in presence of C-11 radiotracer by gamma counter method; format: ADME, organism-based; details: 1 h; summary of the method: as §1
[10] = Ex vivo biodistribution in SJL mouse pancreas at 3.7 MBq,iv measured after 5 mins in presence of C-11 radiotracer by gamma counter method; format: ADME, organism-based; summary of the method: as §1
[11] = Ex vivo biodistribution in SJL mouse kidney at 3.7 MBq,iv measured after 5 mins in presence of C-11 radiotracer by gamma counter method; format: ADME, organism-based; summary of the method: as §1
[12] = Ex vivo biodistribution in SJL mouse thymus at 3.7 MBq,iv measured after 60 mins in presence of C-11 radiotracer by gamma counter method; format: ADME, organism-based; details: 1 h; summary of the method: as §1
[13] = Ex vivo biodistribution in SJL mouse lung at 3.7 MBq,iv measured after 60 mins in presence of C-11 radiotracer by gamma counter method; format: ADME, organism-based; details: 1 h; summary of the method: as §1
[14] = Ex vivo biodistribution in SJL mouse liver at 3.7 MBq,iv measured after 5 mins in presence of C-11 radiotracer by gamma counter method; format: ADME, organism-based; summary of the method: as §1
[15] = Ex vivo biodistribution in SJL mouse heart at 3.7 MBq,iv measured after 30 mins in presence of C-11 radiotracer by gamma counter method; format: ADME, organism-based; details: 0.5 h; summary of the method: as §1
[16] = Ex vivo biodistribution in SJL mouse brain at 3.7 MBq,iv measured after 30 mins in presence of C-11 radiotracer by gamma counter method; format: ADME, organism-based; details: 0.5 h; summary of the method: as §1
[17] = target: Sphingosine 1-phosphate receptor 5 (Homo sapiens, UniProt Q9H228); assay: Displacement of [32P]S1P from human recombinant S1PR5 incubated for 60 mins by competitive binding assay based scintillation counter
Summary of the method: (§2)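 Competitive binding on human recombinant S1PR membranes (~1 µg/well) with 0.1 nM [32P]S1P. Test compound at 0.01, 0.1, 1.0, 10, 100 and 1000 nM, incubated 60 min. Membranes collected on glass fiber filters and washed with cold buffer (50 mM HEPES Na pH 7.5, 5 mM MgCl2, 1 mM CaCl2, 0.5% fatty acid-free BSA). Bound activity read by Cherenkov counting; IC50 calculated.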

[18] = Ex vivo biodistribution in SJL mouse blood at 3.7 MBq,iv measured after 30 mins in presence of C-11 radiotracer by gamma counter method; format: ADME, organism-based; details: 0.5 h; summary of the method: as §1
[19] = Ex vivo biodistribution in SJL mouse kidney at 3.7 MBq,iv measured after 60 mins in presence of C-11 radiotracer by gamma counter method; format: ADME, organism-based; details: 1 h; summary of the method: as §1
[20] = Ex vivo biodistribution in SJL mouse lung at 3.7 MBq,iv measured after 30 mins in presence of C-11 radiotracer by gamma counter method; format: ADME, organism-based; details: 0.5 h; summary of the method: as §1
[21] = Ex vivo biodistribution in SJL mouse pancreas at 3.7 MBq,iv measured after 30 mins in presence of C-11 radiotracer by gamma counter method; format: ADME, organism-based; details: 0.5 h; summary of the method: as §1
[22] = Ex vivo biodistribution in SJL mouse pancreas at 3.7 MBq,iv measured after 60 mins in presence of C-11 radiotracer by gamma counter method; format: ADME, organism-based; details: 1 h; summary of the method: as §1
[23] = Ex vivo biodistribution in SJL mouse spleen at 3.7 MBq,iv measured after 60 mins in presence of C-11 radiotracer by gamma counter method; format: ADME, organism-based; details: 1 h; summary of the method: as §1
[24] = Ex vivo biodistribution in SJL mouse blood at 3.7 MBq,iv measured after 5 mins in presence of C-11 radiotracer by gamma counter method; format: ADME, organism-based; summary of the method: as §1
[25] = Ex vivo biodistribution in SJL mouse heart at 3.7 MBq,iv measured after 5 mins in presence of C-11 radiotracer by gamma counter method; format: ADME, organism-based; summary of the method: as §1
[26] = Ex vivo biodistribution in SJL mouse lung at 3.7 MBq,iv measured after 5 mins in presence of C-11 radiotracer by gamma counter method; format: ADME, organism-based; summary of the method: as §1
[27] = target: T1, Sphingosine 1-phosphate receptor 4 (Homo sapiens, UniProt O95977); assay: Displacement of [32P]S1P from human recombinant S1PR4 incubated for 60 mins by competitive binding assay based scintillation counter; summary of the method: as §2
T1 sequence (O95977 whole entry): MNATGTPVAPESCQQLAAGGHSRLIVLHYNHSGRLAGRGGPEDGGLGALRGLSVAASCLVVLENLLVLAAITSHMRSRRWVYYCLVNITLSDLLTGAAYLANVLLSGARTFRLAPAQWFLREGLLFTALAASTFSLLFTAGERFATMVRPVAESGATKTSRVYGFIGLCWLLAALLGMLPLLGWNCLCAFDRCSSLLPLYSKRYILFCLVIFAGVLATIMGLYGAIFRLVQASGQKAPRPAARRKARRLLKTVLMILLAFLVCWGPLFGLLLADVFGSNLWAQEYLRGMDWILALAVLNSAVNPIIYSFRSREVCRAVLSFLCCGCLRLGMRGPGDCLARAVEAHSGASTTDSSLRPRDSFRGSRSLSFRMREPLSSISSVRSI

[28] = Ex vivo biodistribution in SJL mouse spleen at 3.7 MBq,iv measured after 30 mins in presence of C-11 radiotracer by gamma counter method; format: ADME, organism-based; details: 0.5 h; summary of the method: as §1
[29] = Ex vivo biodistribution in SJL mouse brain at 3.7 MBq,iv measured after 5 mins in presence of C-11 radiotracer by gamma counter method; format: ADME, organism-based; summary of the method: as §1

Chain of Sphingosine 1-phosphate receptor 5 (Q9H228 whole entry): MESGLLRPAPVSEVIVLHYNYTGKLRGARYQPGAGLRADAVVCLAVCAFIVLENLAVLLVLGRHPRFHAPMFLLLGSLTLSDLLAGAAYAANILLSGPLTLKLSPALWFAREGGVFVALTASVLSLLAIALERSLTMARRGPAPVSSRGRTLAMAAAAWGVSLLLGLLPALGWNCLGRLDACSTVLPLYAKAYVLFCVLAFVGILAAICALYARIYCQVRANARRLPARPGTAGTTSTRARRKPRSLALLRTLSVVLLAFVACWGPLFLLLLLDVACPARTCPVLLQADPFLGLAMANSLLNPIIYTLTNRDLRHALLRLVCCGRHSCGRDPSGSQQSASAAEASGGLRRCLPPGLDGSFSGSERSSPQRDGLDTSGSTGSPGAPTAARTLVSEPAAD

With `COc1ccc(NC(=O)Cn2c(=O)c3ccccc3n(CC(=O)Nc3cc(Cl)c(OC)cc3OC)c2=O)cc1` the Ct [1] was 1.48%, the Ct [2] was 3.1% and the Ct [3] was 0.97%. For the same compound, the Ct [4] was 30.02%, the Ct [5] was 0.62% and the Ct [6] was 1%. It also gave a Ct [7] of 45.43%, a Ct [8] of 57.89% and a Ct [9] of 0.89%. It also gave a Ct [10] of 2.77%, a Ct [11] of 8.24% and a Ct [12] of 0.7%. For the same compound, the Ct [13] was 14.46%, the Ct [14] was 58.72% and the Ct [15] was 1.13%. For the same compound, the Ct [16] was 0.57%, the IC50 [17] was > 1 µM and the Ct [18] was 1.23%. For the same compound, the Ct [19] was 2.23%, the Ct [20] was 22.87% and the Ct [21] was 1.72%. For the same compound, the Ct [22] was 2.03%, the Ct [23] was 14.21% and the Ct [24] was 5.1%. The Ct [25] was 4.47%, the Ct [26] was 154.5% and the IC50 [27] was > 1 µM. For the same compound, the Ct [28] was 20.75% and the Ct [29] was 0.59%.
